The species named for one assay is Homo sapiens. In words: Selectivity ratio of IC50 for HDAC1 (unknown origin) to IC50 for HDAC6 (unknown origin).
A further assay deals with HCT-116. In words: cells. The format is functional. The settings on record: Homo sapiens, HCT-116, 48 h.
For assay [1], the target named is Heat shock protein HSP 90-alpha (Homo sapiens, UniProt P07900). In words: Inhibition of FITC-geldanamycin binding to recombinant human full-length C-terminal His-tagged HSP90alpha expressed in Escherichia coli after 3 hrs by fluorescence polarization assay. Background: Polarisation of emitted light reports the rotation of a fluorescent probe.
The test system of another assay is NCI-H1975. In words: cells. It counts as functional. The settings on record: Homo sapiens, NCI-H1975, 48 h.
The target of a further assay is Histone deacetylase. The format is cell-based, Homo sapiens. The settings on record: hela.
A further assay relates to A549. In words: Antiproliferative activity against human A549 cells assessed as cell growth inhibition after 48 hrs by sulforhodamine B assay. It counts as functional. In outline:
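Cells seeded at 5000/well overnight; baseline plate fixed with 10% TCA at time of compound addition (T0). Treated with DMSO or graded doses for 48 h, fixed with 10% TCA, stained with 0.4% (w/v) SRB in 1% acetic acid, washed with 1% acetic acid, dye solubilised in 10 mM Trizma base, absorbance at 515 nm. GI50 from T0-corrected growth; at least three independent experiments, SD reported.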
On the technique in general: The SRB assay estimates cell density from bound dye.

A further assay can be described thus: cells. The format is ADME, cell-based. The settings on record: Homo sapiens, SC9.
Another assay addresses Histone deacetylase 1 (Homo sapiens, UniProt Q13547). In words: Inhibition of HDAC1 (unknown origin).

pIC50: −log10 of the molar value.

Histone deacetylase 1, sequence (Q13547 whole entry): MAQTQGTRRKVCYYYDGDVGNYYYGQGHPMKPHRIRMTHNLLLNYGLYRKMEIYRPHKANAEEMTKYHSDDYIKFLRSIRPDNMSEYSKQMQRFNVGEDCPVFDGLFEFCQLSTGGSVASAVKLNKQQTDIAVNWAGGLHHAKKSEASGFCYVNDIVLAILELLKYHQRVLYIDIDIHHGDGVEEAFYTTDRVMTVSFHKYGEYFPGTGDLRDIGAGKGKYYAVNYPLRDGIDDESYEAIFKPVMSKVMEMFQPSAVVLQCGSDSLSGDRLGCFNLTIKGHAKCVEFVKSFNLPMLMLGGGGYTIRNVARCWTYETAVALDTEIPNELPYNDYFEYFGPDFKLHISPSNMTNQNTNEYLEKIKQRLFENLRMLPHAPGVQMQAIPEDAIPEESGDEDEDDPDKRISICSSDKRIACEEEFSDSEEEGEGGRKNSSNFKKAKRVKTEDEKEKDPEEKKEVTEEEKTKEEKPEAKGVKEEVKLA

As to `O=C(CCCCCCC(=O)Nc1ccc(-c2cn(Cc3ccc(F)cc3)nn2)cc1)NO`, the Ratio IC50 in the assay listed under Homo sapiens was 51.

The term GI50 denotes the concentration at which growth is held to half of that of the control. One may read the pIC50 as the negative decadic logarithm of the IC50, by convention in mol/L. Regarding `CC(C)c1cc(C(=O)N(C)c2cccc(NC(=O)CCCCCCC(=O)NO)c2)c(O)cc1O`, the GI50 in the assay with HCT-116 is 1.17 µM; in the assay with NCI-H1975 it was 1660 nM; with A549 (Homo sapiens, A549, 48 h), 2300 nM. The results for the pIC50 (in assay [1]; against Histone deacetylase) were 6.52 and 6.68, respectively.

Regarding `CC(C)c1cc(C(=O)Nc2ccccc2NC(=O)CCCCCCC(=O)NO)c(O)cc1O`, the GI50 is 4.92 µM in the assay with HCT-116; greater than 10000 nM in the assay with NCI-H1975; greater than 10000 nM with A549 (Homo sapiens, A549, 48 h). For the same compound, the pIC50 (in assay [1]; against Histone deacetylase) was less than 6.00 throughout.

On to `CCN(C(=O)c1cc(C(C)C)c(O)cc1O)c1ccc(NC(=O)CCCCCCC(=O)NO)cc1`, for which the concentration for 50% growth inhibition (GI50) with HCT-116 was found to be 3.56 µM; in the assay with NCI-H1975, 1380 nM; with A549 (Homo sapiens, A549, 48 h) it was 5630 nM. For the same compound, the pIC50 in assay [1] was 6.73; against Histone deacetylase it was 6.34.

Turning to `CC(C)c1cc(C(=O)N(c2ccc(NC(=O)CCCCCCC(=O)NO)cc2)C(C)C)c(O)cc1O`, the GI50 in the assay with HCT-116 is greater than 10 µM; in the assay on NCI-H1975, greater than 10000 nM; with A549 (Homo sapiens, A549, 48 h), greater than 10000 nM. Also, the pIC50 (in assay [1]; at Histone deacetylase) was less than 6.00 throughout.

With `CC(C)c1cc(C(=O)Nc2ccc(NC(=O)CCCCCCC(=O)NO)cc2)c(O)cc1O`, the GI50 in the assay on HCT-116 is 5.43 µM; in the assay with NCI-H1975, greater than 10000 nM; in the assay on A549 (Homo sapiens, A549, 48 h), greater than 10000 nM. The pIC50 in assay [1] was less than 6.00; against Histone deacetylase, 6.38.

As for `CCN(C(=O)c1cc(C(C)C)c(O)cc1O)c1cccc(NC(=O)CCCCCCC(=O)NO)c1`, the 50% growth inhibitory concentration (GI50) amounted to 1.12 µM in the assay on HCT-116; 940 nM in the assay with NCI-H1975; 1590 nM in the assay with A549 (Homo sapiens, A549, 48 h). The negative-log IC50 (pIC50) in assay [1] is 6.84; against Histone deacetylase it was 6.90.

Turning to `CC(C)c1cc(C(=O)N(C)c2ccc(NC(=O)CCCCCCCCC(=O)NO)cc2)c(O)cc1O`, the GI50 with HCT-116 stood at 0.59 µM; with NCI-H1975, 210 nM; in the assay with A549 (Homo sapiens, A549, 48 h), 1080 nM. On Histone deacetylase, this compound had a pIC50 of 6.17.

For the compound `O=C(CCCCC[C@@H](NC(=O)c1ccccc1)C(=O)Nc1ccc2ncccc2c1)NO`, the values for the pIC50 in “cells” and at Histone deacetylase 1 were 7.05 and 8.46, respectively.

Regarding `CC(C)c1cc(C(=O)Nc2cccc(NC(=O)CCCCCCC(=O)NO)c2)c(O)cc1O`, the GI50 was 6.23 µM in the assay with HCT-116; greater than 10000 nM in the assay on NCI-H1975; greater than 10000 nM in the assay on A549 (Homo sapiens, A549, 48 h). Further, the pIC50 was less than 6.00 in assay [1] and 6.98 against Histone deacetylase.

In the case of `C=CCNC1=C2C[C@@H](C)C[C@H](OC)[C@H](O)[C@@H](C)/C=C(\C)[C@H](OC(N)=O)[C@@H](OC)/C=C\C=C(/C)C(=O)NC(=CC1=O)C2=O` (stereo in doubt) [TANESPIMYCIN], the GI50 in the assay with HCT-116 stood at 0.34 µM; with NCI-H1975, 160 nM; in the assay with A549 (Homo sapiens, A549, 48 h), 7.5 nM. Besides, the pIC50 at Histone deacetylase is less than 6.00.

Consider `O=C(CCCCCCC(=O)Nc1ccccc1)NO` [VORINOSTAT], for which the pIC50 in assay [1] is less than 6.30. Besides, in the assay with A549, the 50% growth inhibitory concentration (GI50) turned out to be 1020 nM.

For the compound `CC(C)c1cc(C(=O)N(C)c2ccc(NC(=O)CCCCCC(=O)NO)cc2)c(O)cc1O`, the 50% growth inhibitory concentration (GI50) worked out at 3.78 µM in the assay on HCT-116; 690 nM in the assay with NCI-H1975; 2830 nM in the assay on A549 (Homo sapiens, A549, 48 h). Moreover, the pIC50 in assay [1] was 6.77; against Histone deacetylase it was 6.41.

Turning to `O=C(CCCCC[C@@H](NC(=O)c1ccccc1)C(=O)Nc1ccccc1)NO`, the values for the pIC50 in the assay “cells” and against Histone deacetylase 1 were 7.14 and 7.92, respectively.
